The target of one test is T1, NbUGT72AY1 (Nicotiana benthamiana, UniProt A0A8K1ZRH3).
T1 sequence (A0A8K1ZRH3 1-477): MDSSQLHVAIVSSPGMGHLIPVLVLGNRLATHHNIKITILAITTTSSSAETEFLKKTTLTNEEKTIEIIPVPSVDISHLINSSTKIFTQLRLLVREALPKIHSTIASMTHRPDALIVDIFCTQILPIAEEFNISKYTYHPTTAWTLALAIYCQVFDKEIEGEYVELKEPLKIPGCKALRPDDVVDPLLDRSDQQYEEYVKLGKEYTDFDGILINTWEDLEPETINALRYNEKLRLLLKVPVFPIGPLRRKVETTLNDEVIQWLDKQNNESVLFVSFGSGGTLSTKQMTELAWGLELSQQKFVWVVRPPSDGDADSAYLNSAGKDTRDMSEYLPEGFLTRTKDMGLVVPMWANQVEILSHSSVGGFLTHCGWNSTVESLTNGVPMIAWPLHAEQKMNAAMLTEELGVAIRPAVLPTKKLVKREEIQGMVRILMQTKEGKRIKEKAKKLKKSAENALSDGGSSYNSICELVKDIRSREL
Briefly: UDP-Glo glycosyltransferase assay, acceptor substrate kinetics. Format: biochemical.

In the next test the test system is Alternaria alternata. The following applies: in vitro and in vivo; ref Sun et al., 2014; cited from earlier work.
In test [1] the test system is StUGT72AY2-chimera (Potato-Tobacco-Potato). Put plainly: UDP-Glo glycosyltransferase assay, chimeric mutant. Conditions: Figure 5B and 5D. Format: biochemical, Solanum tuberosum. The procedure, abridged:
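N-terminal GST-fusion enzyme expressed in E. coli BL21(DE3) pLysS (1 mM IPTG, 18°C overnight) and glutathione-eluted. Reaction: 2 μg protein, 100 μM UDP-glucose, and varied acceptor substrate (in DMSO) in 50 mM Tris-HCl pH 7.0, 30°C for 20 min. Stopped with HCl, neutralized with Trizma base, then UDP-Glo luminescence after 30 min dark. Michaelis–Menten or Hill fits from at least three repeats.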

A further test addresses T2, NbUGT72AY1-R91A (Nicotiana benthamiana, UniProt A0A8K1ZRH3, R91A).
T2 sequence (A0A8K1ZRH3 1-477 R91A): T1 sequence (A0A8K1ZRH3 1-477) with R91A
Put plainly: UDP-Glo glycosyltransferase assay, kinetics of mutant. Format: biochemical.

For a further test, the target named is T3, NbUGT72AY1-R91M (Nicotiana benthamiana, UniProt A0A8K1ZRH3, R91M).
T3 sequence (A0A8K1ZRH3 1-477 R91M): T1 sequence (A0A8K1ZRH3 1-477) with R91M
The test is described as above. Format: biochemical.

A further test addresses T4, NbUGT72AY1-R91F (Nicotiana benthamiana, UniProt A0A8K1ZRH3, R91F).
T4 sequence (A0A8K1ZRH3 1-477 R91F): T1 sequence (A0A8K1ZRH3 1-477) with R91F
The description is as above. Format: biochemical.

The values that follow come from PMC10203274 (Plant Communications, 2022).

Positions count from the first letter of the chain named.

As usually defined, the Vmax is the top rate of the reaction or transport when substrate is in excess. As to `COc1cc2ccc(=O)oc2cc1O` [scopoletin], the Vi is listed as 4.4 ± 2.3 nmol/min/mg on NbUGT72AY1 (Fig S14b series, wild type R91, substrate scopoletin) and 13.1 ± 6.1 nmol/min/mg at NbUGT72AY1-R91M (Fig S14b, mutant R91M, substrate scopoletin). The maximum rate (Vmax) at NbUGT72AY1 (Figure 5A series, wild type, substrate scopoletin) came to 264.3 nmol/min/mg. Also, the Ki at NbUGT72AY1 (Ki, Fig S14b series, wild type R91, substrate scopoletin) worked out at 10.7 ± 2.2 µM; at NbUGT72AY1 (substrate inhibition (Ki), as stated in the abstract), 4 µM; on NbUGT72AY1-R91A, 3.3 ± 0.7 µM; at NbUGT72AY1-R91M, 27.3 ± 4.2 µM; at NbUGT72AY1-R91F it was 0.9 ± 0.3 µM. Moreover, the antifungal activity result in the test with Alternaria alternata is listed as “strong antifungal activity”. The “enzymatic activity of the chimeric mutant with the substrate” value in test [1] was “inactive”.
